Tests used:
[1] = Cytotoxicity against Hepatocyte cells assessed as cell viability by MTT assay; assay type: cell-based; conditions: hepatocytes; read-out: TC50 (the source's name)
Procedure, shortened: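 MTT assay in mouse hepatocyte cultures prepared as for infection. Drugs at eight concentrations from 6.4 x 10–3 to 100 µM, triplicate wells. MTT 0.5 mg/ml (final) added for 4 h at 37°C, cells taken up in ethanol/DMSO 50/50, absorbance 550 nm with 620 nm reference. Viability expressed as percent of drug-free controls; TC50 by linear regression.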

[2] = system: Plasmodium yoelii yoelii; assay: Antimicrobial activity against Plasmodium yoelii 265 liver infected in mammalian hepatocytes after 48 hrs; assay type: functional, organism-based; conditions: Plasmodium yoelii, 265, Hepatocyte
[3] = Selectivity index, ratio of TC50 for hepatocytes to IC50 for Plasmodium yoelii; design: species or system Hepatocyte
Procedure, shortened: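 SI calculated as hepatocyte TC50 (MTT, mouse hepatocytes) divided by liver-stage IC50 against P. yoelii yoelii, both measured in this work.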

[4] = system: Plasmodium falciparum; assay: Antimicrobial activity against Plasmodium falciparum NF54 schizonts in mammalian hepatocytes after 96 hrs; assay type: functional, organism-based; conditions: NF54, Hepatocyte
Procedure, shortened: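 Primary hepatocytes isolated by collagenase perfusion, 10^5 cells per chamber-slide well, held 24 h at 37°C, 4% CO2, then infected with 9 x 10^4 NF54 sporozoites dissected from salivary glands of infected Anopheles stephensi. Drugs added at infection to duplicate cultures, seven concentrations from 1 x 10^-6 to 30 µM, renewed daily. Methanol-fixed; HSPi72 serum with FITC anti-mouse IgG; schizonts counted; IC50 by linear regression.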

Compound	CC50 [1]	IC50 [2]	Selectivity Index [3]	IC50 [4]
CC(C)(C)NC(=O)[C@@H]1CN(Cc2cccnc2)CCN1C[C@@H](O)C[C@@H](Cc1ccccc1)C(=O)N[C@H]1c2ccccc2C[C@H]1O	8.77 µM	5000 nM		
COCC(=O)O[C@]1(CCN(C)CCCc2nc3ccccc3[nH]2)CCc2cc(F)ccc2[C@@H]1C(C)C [MIBEFRADIL]	67.9 µM	0.873 nM	77000	
CC(C)Nc1cccnc1N1CCN(C(=O)c2cc3cc(NS(C)(=O)=O)ccc3[nH]2)CC1 [DELAVIRDINE]	> 100 µM	0.846 nM	>118000	
COC(=O)Nc1nc2cc(Sc3ccccc3)ccc2[nH]1 [FENBENDAZOLE]	> 100 µM	30000 nM	>3.33	
CC[C@H](C)[C@H](NC(=O)[C@H]([C@@H](C)CC)N(C)C(C)=O)C(=O)N[C@H](C(=O)N[C@@H](CC(C)C)C(=O)[C@@]1(C)CO1)[C@@H](C)O [EPOXOMYCIN]	47.3 µM	3950 nM	11.97	
C=CC(C)(C)c1cc(/C=C/C(=O)c2ccc(O)cc2)c(OC)cc1O [LICOAGROCHACONE A]	63.4 µM	0.927 nM	68300	
COc1cc(NC(C)CCCN)c2ncccc2c1 (stereo unspecified) [PRIMAQUINE]	12.5 µM			
CC(N)C12CC3CC(CC(C3)C1)C2 (stereo unspecified) [RIMANTADINE]	> 100 µM	35.6 nM	>3.33	
CC[C@@]1([C@@H]2O[C@@H]([C@H]3O[C@@](O)(CO)[C@H](C)C[C@@H]3C)C[C@@H]2C)CC[C@H]([C@]2(C)CC[C@]3(C[C@H](O)[C@@H](C)[C@@H]([C@@H](C)[C@@H](OC)[C@H](C)C(=O)O)O3)O2)O1 [MONENSIN]	> 32 µM	< 0.001 nM	>32000000	< 1 pM
CCN(CC)CCCC(C)Nc1c2ccc(Cl)cc2nc2ccc(OC)cc12 (stereo unspecified) [QUINACRINE]	> 11.6 µM	30000 nM	>0.38	
CC(Cc1ccc(O)c(O)c1)C(C)Cc1ccc(O)c(O)c1 (stereo unspecified) [NORDIHYDROGUAIARETIC ACID]	> 100 µM	30000 nM	>3.33	
CO[C@@H]1C[C@@H](C[C@H]2CC[C@H](C)[C@H]([C@@H](C)C(=O)O)O2)O[C@]2(O[C@](C)([C@H]3CC[C@@](C)([C@@H]4O[C@@H]([C@H]5O[C@@](O)(CO)[C@H](C)C[C@@H]5C)C[C@@H]4C)O3)C[C@H]2C)[C@@H]1C [NIGERICIN]	13.2 µM	< 0.001 nM	>13200000	< 1 pM
CC(C)c1nc(CN(C)C(=O)N[C@H](C(=O)N[C@@H](Cc2ccccc2)C[C@H](O)[C@H](Cc2ccccc2)NC(=O)OCc2cncs2)C(C)C)cs1 [RITONAVIR]		34.2 nM		
Clc1ccc(COC(Cn2ccnc2)c2ccc(Cl)cc2Cl)c(Cl)c1 (stereo unspecified) [MICONAZOLE]	70.4 µM	2.03 nM	34700	
CC(CCc1ccc(O)cc1)NCCc1ccc(O)c(O)c1 (stereo unspecified) [DOBUTAMINE]	> 100 µM	3.7 nM	>27000	
O=C1C(O)=C([C@H]2CC[C@H](c3ccc(Cl)cc3)CC2)C(=O)c2ccccc21 [ATOVAQUONE]	16.5 µM	57 nM	289	
CC[C@]1(O)C[C@@H]2CN(CCc3c([nH]c4ccccc34)[C@@](C(=O)OC)(c3cc4c(cc3OC)N(C)[C@H]3[C@@](O)(C(=O)OC)[C@H](OC(C)=O)[C@]5(CC)C=CCN6CC[C@]43[C@@H]65)C2)C1 [VINBLASTINE]	54.5 µM	7950 nM	6.85	
CCOC(=O)NC(=S)Nc1ccccc1NC(=S)NC(=O)OCC [THIOPHANATE]	> 100 µM	30000 nM	>3.33	

Reference: ChEMBL document CHEMBL1255292, “New active drugs against liver stages of Plasmodium predicted by molecular topology” (Antimicrob Agents Chemother, 2008)
